Experimental data reported in ChEMBL document CHEMBL2346654, “Discovery of biological evaluation of pyrazole/imidazole amides as mGlu5 receptor negative allosteric modulators” (Bioorg Med Chem Lett, 2013).

How the values were obtained:
[1] = Half life in human liver microsomes
[2] = Half life in rat liver microsomes
Mus musculus [3] = test: Antidepressant activity in ICR mouse assessed as decrease in immobility time at 10 mg/kg, po administered 1 hr before test measured for 4 mins following training for 2 mins by forced swimming test; type: functional; parameters: scale not given: the % may be the effect or the level left
Summary of the method: (§1)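 Mouse forced swim test: ICR mice dosed orally 1 h before testing; 2 min training, then immobility duration recorded over 4 min. Activity expressed as % decrease in immobility duration. Mean ± SEM, n = 8; Dunnett's multiple comparisons after one-way ANOVA (p < 0.05).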

[4] = target: T1, Metabotropic glutamate receptor 5 (Homo sapiens, UniProt P41594); test: Negative allosteric modulation of human mGluR5 expressed in HEK293 cells assessed as calcium mobilization by FLIPR assay; type: functional, cell-based
Target sequence in this assay (P41594 whole entry): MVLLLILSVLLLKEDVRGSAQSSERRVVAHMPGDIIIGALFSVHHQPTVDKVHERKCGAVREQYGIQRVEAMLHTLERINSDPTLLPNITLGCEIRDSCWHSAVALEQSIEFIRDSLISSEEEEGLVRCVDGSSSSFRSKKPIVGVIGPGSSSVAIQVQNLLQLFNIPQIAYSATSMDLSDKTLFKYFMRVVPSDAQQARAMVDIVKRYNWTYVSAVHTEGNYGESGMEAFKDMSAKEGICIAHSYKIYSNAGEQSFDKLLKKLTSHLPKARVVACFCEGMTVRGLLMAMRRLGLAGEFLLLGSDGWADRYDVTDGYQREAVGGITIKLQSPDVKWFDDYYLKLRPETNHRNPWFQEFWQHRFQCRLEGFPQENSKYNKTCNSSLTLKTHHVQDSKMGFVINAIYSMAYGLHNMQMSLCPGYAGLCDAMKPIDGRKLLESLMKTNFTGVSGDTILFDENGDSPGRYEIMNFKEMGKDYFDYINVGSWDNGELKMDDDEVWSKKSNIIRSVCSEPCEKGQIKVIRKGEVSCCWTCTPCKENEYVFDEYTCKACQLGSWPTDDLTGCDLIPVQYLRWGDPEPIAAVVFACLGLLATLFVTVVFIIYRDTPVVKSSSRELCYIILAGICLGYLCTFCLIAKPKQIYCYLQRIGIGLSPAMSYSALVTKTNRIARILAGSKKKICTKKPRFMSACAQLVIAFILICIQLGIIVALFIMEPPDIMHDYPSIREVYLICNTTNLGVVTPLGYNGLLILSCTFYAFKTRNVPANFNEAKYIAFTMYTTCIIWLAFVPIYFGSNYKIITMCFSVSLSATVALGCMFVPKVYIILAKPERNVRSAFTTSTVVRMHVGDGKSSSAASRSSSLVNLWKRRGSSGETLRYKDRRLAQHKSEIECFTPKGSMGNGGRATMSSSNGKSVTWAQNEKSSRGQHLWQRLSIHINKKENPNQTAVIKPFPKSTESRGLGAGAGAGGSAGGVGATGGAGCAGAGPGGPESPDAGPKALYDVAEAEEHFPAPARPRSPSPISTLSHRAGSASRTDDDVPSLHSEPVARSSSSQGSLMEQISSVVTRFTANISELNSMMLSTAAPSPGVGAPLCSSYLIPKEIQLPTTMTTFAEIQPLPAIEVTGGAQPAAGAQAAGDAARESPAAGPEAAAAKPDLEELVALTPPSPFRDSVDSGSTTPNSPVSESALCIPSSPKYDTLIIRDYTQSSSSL

[5] = Half life in mouse liver microsomes
[6] = target: T1, Metabotropic glutamate receptor 5; test: Negative allosteric modulation of human mGluR5 expressed in HEK293 cells assessed as calcium mobilization at 2 uM by FLIPR assay; type: functional, cell-based
Target sequence in this assay (P41594 21-1212 limits assumed): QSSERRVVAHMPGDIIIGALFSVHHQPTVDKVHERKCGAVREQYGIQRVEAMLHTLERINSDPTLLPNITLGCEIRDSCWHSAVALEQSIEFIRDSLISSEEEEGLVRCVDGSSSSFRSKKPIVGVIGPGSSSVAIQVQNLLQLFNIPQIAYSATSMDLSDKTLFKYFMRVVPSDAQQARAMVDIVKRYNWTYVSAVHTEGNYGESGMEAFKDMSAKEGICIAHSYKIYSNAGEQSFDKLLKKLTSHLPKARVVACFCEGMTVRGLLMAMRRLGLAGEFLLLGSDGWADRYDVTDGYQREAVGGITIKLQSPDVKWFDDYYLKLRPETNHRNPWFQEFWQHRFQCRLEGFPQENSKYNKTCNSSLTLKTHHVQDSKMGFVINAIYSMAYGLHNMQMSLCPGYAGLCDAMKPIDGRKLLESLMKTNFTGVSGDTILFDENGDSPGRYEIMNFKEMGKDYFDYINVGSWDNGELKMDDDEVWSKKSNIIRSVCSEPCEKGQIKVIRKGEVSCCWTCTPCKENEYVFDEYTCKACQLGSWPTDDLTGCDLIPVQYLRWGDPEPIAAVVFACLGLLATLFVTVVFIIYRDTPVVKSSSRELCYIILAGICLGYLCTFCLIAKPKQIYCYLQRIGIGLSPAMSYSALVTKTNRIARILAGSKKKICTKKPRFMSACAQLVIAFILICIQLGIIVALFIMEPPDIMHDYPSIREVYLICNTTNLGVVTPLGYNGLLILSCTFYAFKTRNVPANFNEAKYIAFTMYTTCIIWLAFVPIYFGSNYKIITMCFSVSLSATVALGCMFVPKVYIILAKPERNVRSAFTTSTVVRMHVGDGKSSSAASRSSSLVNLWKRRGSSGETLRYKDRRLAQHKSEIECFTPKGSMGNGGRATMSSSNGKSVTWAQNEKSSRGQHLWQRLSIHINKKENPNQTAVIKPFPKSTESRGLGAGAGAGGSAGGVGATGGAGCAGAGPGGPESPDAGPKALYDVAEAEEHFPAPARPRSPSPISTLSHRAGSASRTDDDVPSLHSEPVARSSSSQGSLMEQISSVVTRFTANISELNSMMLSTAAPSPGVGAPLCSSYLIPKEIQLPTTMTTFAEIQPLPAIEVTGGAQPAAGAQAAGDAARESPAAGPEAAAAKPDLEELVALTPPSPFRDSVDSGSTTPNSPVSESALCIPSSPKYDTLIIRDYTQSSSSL

Mus musculus [7] = test: Antidepressant activity in ICR mouse assessed as decrease in immobility time at 50 mg/kg, po administered 1 hr before test measured for 4 mins following training for 2 mins by forced swimming test; type: functional; parameters: scale not given: the % may be the effect or the level left; summary of the method: as §1
[8] = target: T1, Metabotropic glutamate receptor 5; test: Negative allosteric modulation of human mGluR5 expressed in HEK293 cells assessed as calcium mobilization at 1 uM by FLIPR assay; type: functional, cell-based
Target sequence in this assay (P41594 21-1212 limits assumed): as above

Structure (SMILES) | half-life ([1]; liver microsomes) [h] | half-life ([2]; liver microsomes) [h] | IC50 [4] [nM] | half-life ([5]; liver microsomes) [h] | Activity (Mus musculus [3]) [%] | further results
Cc1cccc(NC(=O)c2nn(C)c(-c3ccc(Cl)c(Cl)c3)c2C)n1 | 1.78 | 2.47 | 2.3 | 3.25 | 45.8 | 
Cc1cccc(NC(=O)c2nn(C)c(OC3CCNCC3)c2C)n1 |  |  |  |  |  | inhibition [6]: 5.6%
Cc1nc(C(=O)Nc2ccnc(Cl)c2)c(C)n1-c1ccc(F)cc1 |  |  | 62 |  |  | half-life ([1]; microsomes): 3.75 h; half-life ([2]; microsomes): 1.57 h; half-life ([5]; microsomes): 5 h
Fc1ccc2nc(CCC#Cc3ccccn3)cn2c1 [DIPRAGLURANT] |  |  | 20 |  |  | Activity (Mus musculus [7]): 44.3%
Cc1ccc(NC(=O)c2nn(C)c(-c3ccc(F)cc3)c2C)nc1 | 0.433 | 1.12 | 90.8 | 0.217 |  | 
Cc1cccc(NC(=O)c2nn(C)c(-c3ccc(F)c(F)c3)c2C)n1 |  |  | 4.3 |  | 58.8 | half-life ([1]; microsomes): 0.767 h; half-life ([2]; microsomes): 2.48 h; half-life ([5]; microsomes): 0.7 h
Cc1cccc(NC(=O)c2nn(C)c(OC3CCN(C)CC3)c2C)n1 |  |  |  |  |  | inhibition [8]: -7.7%
Cc1cccc(NC(=O)c2nn(C)c(-c3ccc(C(F)(F)F)cc3)c2C)n1 | > 5 | > 5 | 38 | 3.23 | 18.5 | 
Cc1nc(C(=O)Nc2cccc(F)n2)c(C)n1-c1ccc(F)cc1 | 1.6 | 1.13 | 24.2 | 0.617 |  | 
Cc1c(C(=O)Nc2ccnc(Cl)n2)nn(C)c1-c1ccc(F)cc1 | > 5 | > 5 | 7.1 | > 5 | 31.2 | 
Cc1cccc(NC(=O)c2nn(C)c3ccccc23)n1 |  |  | > 1000 |  |  | 
Cc1c(C(=O)Nc2ccc(Cl)cn2)nn(C)c1-c1ccc(F)cc1 | > 5 | 3.65 | 184 | 0.267 |  | 
Cc1c(C(=O)Nc2cccc(C(F)(F)F)n2)nn(C)c1-c1ccc(F)cc1 | 4.48 | 0.967 | 130 | 1.63 |  | 
Cc1cccc(NC(=O)c2nn(C)c(OC3CCOCC3)c2C)n1 |  |  |  |  |  | inhibition [8]: 11.6%
Cc1cccc(NC(=O)c2nc(C)n(-c3ccc(Cl)c(Cl)c3)c2C)n1 | 2.03 | 2.23 | 5.8 | 1.55 | 85.2 | 
Cc1cccc(NC(=O)c2nc(C)n(-c3ccc(F)cc3)c2C)n1 |  |  | 13 |  | 52.1 | half-life ([1]; microsomes): 0.733 h; half-life ([2]; microsomes): 1.77 h; half-life ([5]; microsomes): 0.3 h
Cc1cccc(NC(=O)c2nn(C)c(OC3CCCCC3)c2C)n1 |  |  | 92 |  |  | 
O=C(Nc1cccc(Cl)c1)c1noc2c1CCC2 |  |  | 63 |  |  | 
Cc1cccc(NC(=O)c2nn(C)c(C3CCCCC3)c2C)n1 | 1.38 | 0.133 | 25 | 0.467 |  | 
Cc1nc(C(=O)Nc2ccc(F)cn2)c(C)n1-c1ccc(F)cc1 |  |  | 88.3 |  |  | half-life ([1]; microsomes): > 5 h; half-life ([2]; microsomes): 1.83 h; half-life ([5]; microsomes): 0.533 h

The next lines start with results.

half-life ([1]; liver microsomes) [h] | half-life ([2]; liver microsomes) [h] | IC50 [4] [nM] | half-life ([5]; liver microsomes) [h] | Structure (SMILES) | Activity (Mus musculus [3]) [%] | further results
> 5 | 1.58 | 17 | 1.18 | COc1ccc(-c2c(C)c(C(=O)Nc3cccc(C)n3)nn2C)cc1 | 14.4 | 
> 5 | 1.9 | 41.6 | > 5 | Cc1c(C(=O)Nc2ccnc(F)c2)nn(C)c1-c1ccc(F)cc1 | 15.5 | 
 |  | 645 |  | Cc1cccc(NC(=O)c2nn(C)c(-c3ccc(N(C)C)cc3)c2C)n1 |  | 
1 | 0.733 | 139 | 1.43 | Cc1nc(NC(=O)c2nc(C)n(-c3ccc(F)cc3)c2C)ccc1F |  | 
 |  | 4.7 |  | Cc1cccc(NC(=O)c2nn(C)c(-c3cccc(Cl)c3)c2C)n1 |  | half-life ([1]; microsomes): 2 h; half-life ([2]; microsomes): 0.917 h; half-life ([5]; microsomes): 0.533 h
 |  | 10.3 |  | Cc1c(C(=O)Nc2ccc(F)cn2)nn(C)c1-c1ccc(F)cc1 | 36.8 | half-life ([1]; microsomes): > 5 h; half-life ([2]; microsomes): > 5 h; half-life ([5]; microsomes): 0.65 h
 |  | 301 |  | Cc1c(C(=O)Nc2ccncc2)nn(C)c1-c1ccc(F)cc1 |  | 
 |  | 56.3 |  | Cc1c(C(=O)Nc2ccnc(Cl)c2)nn(C)c1-c1ccc(F)cc1 | 39.1 | half-life ([1]; microsomes): > 5 h; half-life ([2]; microsomes): 2.68 h; half-life ([5]; microsomes): > 5 h
1.92 | 1.8 | 16.4 | 1.93 | Cc1c(C(=O)Nc2cccc(Cl)n2)nn(C)c1-c1ccc(F)cc1 | 12.6 | 
